Type in all cases: biochemical
Assay [1] addresses Human Cathepsin L (Homo sapiens, UniProt P07711). Kind of assay: Human cathepsin L assay. The note with it: FRET Cathepsin L IC50, 10 pM human cathepsin L, 2 μM Z-FR-AMC, pH 5.5. The procedure, abridged: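 Human enzyme, 10 pM final, preincubated 30 min with test compound at ambient temperature in 20 mM sodium acetate, 1 mM EDTA, 0.005% Brij-35, 5 mM DTT, pH5.5. Started with 2 μM Z-FR-AMC (final). Fluorescence (355/460 excitation/emission) read at 2-min intervals over 30 min. IC50 from four-parameter curve fit.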

The target in assay [2] is rhinovirus HRV3C protease (Human rhinovirus 14, UniProt P03303). Nature of the assay: 3CLpro and HRV3C duplex SAMDI-MS assay, HRV3C readout. The method, boiled down: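 Enzymes preincubated 30 min with test compound. Biotinylated cognate peptides added (10 µM each, final). Reaction ran 30 min, then formic acid quench and bicarbonate neutralisation. Captured on SAMDI chips for 1 h; product conversion AUCprod/(AUCInt Stnd + AUCprod).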
Chain of rhinovirus HRV3C protease (P03303 1538-1719 limits assumed): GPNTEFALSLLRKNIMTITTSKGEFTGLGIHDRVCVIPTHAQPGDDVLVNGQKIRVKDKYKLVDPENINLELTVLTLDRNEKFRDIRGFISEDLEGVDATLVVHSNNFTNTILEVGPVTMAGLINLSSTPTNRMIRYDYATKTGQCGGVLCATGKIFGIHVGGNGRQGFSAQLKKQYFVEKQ

Assay [3] deals with SARS-CoV-2 3CLpro (Severe acute respiratory syndrome coronavirus 2, UniProt P0DTD1). As to conditions: duplex SAMDI-MS assay.

This note sets out measurements from article PMC7839511 (Antiviral Research, 2021).

A word on the IC50: it is the point on the concentration scale where inhibition reaches its midpoint.

Where only a bound is given, the exact number is not on record here.

Chain of Human Cathepsin L (P07711 114-333): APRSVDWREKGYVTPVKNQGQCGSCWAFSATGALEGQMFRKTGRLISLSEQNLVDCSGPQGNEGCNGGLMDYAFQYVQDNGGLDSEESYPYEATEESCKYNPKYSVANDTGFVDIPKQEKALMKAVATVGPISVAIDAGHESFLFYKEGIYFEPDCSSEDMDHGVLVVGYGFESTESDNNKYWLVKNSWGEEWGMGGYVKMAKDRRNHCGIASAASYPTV

For `CC(C)(C)NC(=O)N[C@H](C(=O)N1C[C@H]2[C@@H]([C@H]1C(=O)NC(CC1CCC1)C(=O)C(N)=O)C2(C)C)C(C)(C)C` (some centres unmarked) [Boceprevir], the half-inhibitory concentration (IC50) was 2300 nM in assay [1] and greater than 100000 nM in assay [2].

For the molecule `CCOC(=O)/C=C/[C@H](C[C@@H]1CCNC1=O)NC(=O)[C@@H](CC(=O)[C@@H](NC(=O)c1cc(C)on1)C(C)C)Cc1ccc(F)cc1` [Rupintrivir], the “inhibition of 3CLpro (in words)” value in assay [3] is reported as “no observed inhibition”. The IC50 came to 4400 nM in assay [1] and 1.04 nM in assay [2].
